Measurements collected from several papers.
Each line is one published result; the experiments were not run side by side.
Effect on: cell growth or viability

| Structure (SMILES) | cell line | assay | conditions | IC50 |
| --- | --- | --- | --- | --- |
| COc1cc([C@@H]2c3cc4c(cc3[C@@H](O[C@@H]3O[C@@H]5CO[C@@H](C)O[C@H]5[C@H](O)[C@H]3O)[C@H]3COC(=O)[C@H]23)OCO4)cc(OC)c1O | HL-60 | MTS | 72 h | 30 nM |
| COc1cc(C(=O)c2nc(-c3ccnc4[nH]ccc34)c[nH]2)cc(OC)c1OC | M14 | MTS | 72 h | 15.8 nM |
| COc1cccc2c1C(=O)c1c(O)c3c(c(O)c1C2=O)C[C@@](O)(C(=O)CO)C[C@@H]3O[C@H]1C[C@H](N)[C@H](O)[C@H](C)O1 | CHO-K1 | ATP luminescence | 72 h | 340 nM |
| COc1cc(C(=O)c2nc(-c3ccsc3)c[nH]2)cc(OC)c1OC | M14 | MTS | 72 h | 48.5 nM |
| COc1cccc(NC(=S)N/N=C/c2cccc3cc4ccccc4nc23)c1 | SK-BR-3 | MTT | 48 h | > 50000 nM |
| COc1ccc(N(C)c2nc(C)nc3ccccc23)cc1OCCCC(=O)NO | MP41 | ATP luminescence | 72 h | 84.4 nM |
| COc1cccc2c1C(=O)c1c(O)c3c(c(O)c1C2=O)C[C@@](O)(C(=O)CO)C[C@@H]3O[C@H]1C[C@H](N)[C@H](O)[C@H](C)O1 | SK-BR-3 | MTT | 24 h | 54.4 µg/mL |
| c1ccc(Oc2ccc(Nc3c4c(nc5ccccc35)CCC4)cc2)cc1 | RAW264.7 | resazurin | 72 h | 40800 nM |
| CC1CCC(C(C)C)C(OC2=C(Cl)C(=O)c3ccccc3C2=O)C1 (stereo not drawn) | SK-BR-3 | MTT | 24 h | 4 µg/mL |
| C[C@H]1[C@H](C)CC[C@]2(C)CC[C@]3(C)C(=CC(=O)[C@@H]4[C@@]5(C)CC[C@@H](O)[C@](C)(C(=O)NCc6cn(-c7cccc(Br)c7)nn6)[C@@H]5CC[C@]43C)[C@H]12 | HDF | MTT | 24 h | 121000 nM |
| FC(F)(F)c1cc(OCc2cc(-c3ccccn3)no2)c2ccccc2n1 | HL-60 | MTS | 72 h | > 100000 nM |
| CCCNC(=S)N/N=C/c1cccc2cc3ccccc3nc12 | SK-BR-3 | MTT | 48 h | > 50000 nM |
| O=C(NO)c1ccc(Cn2cnc3c(Nc4cccc([N+](=O)[O-])c4)ncnc32)cc1 | U-266 | MTT | 72 h | 310 nM |
| COc1cc(C(=O)c2nc(-c3cccc4[nH]ccc34)cs2)cc(OC)c1OC | M14 | MTS | 72 h | 4.5 nM |
| O=c1cc(OCc2cc(-c3ccccn3)no2)c2ccccc2o1 | HL-60 | MTS | 72 h | > 100000 nM |
| COc1nnc2ccc(N3CCC(c4ccc(OCCN5CCN(C)C(=O)[C@H]5C)cc4)CC3)nn12 | MP41 | ATP luminescence | 72 h | 90.4 nM |
| C[C@H]1[C@H](C)CC[C@]2(C)CC[C@]3(C)C(=CC(=O)[C@@H]4[C@@]5(C)CC[C@@H](O)[C@](C)(C(=O)NCc6cn(-c7ccc(Cl)cc7)nn6)[C@@H]5CC[C@]43C)[C@H]12 | HDF | MTT | 24 h | 191000 nM |
| CC(=O)O[C@H]1C(=O)[C@@]2(C)[C@H]([C@H](OC(=O)c3ccccc3)[C@]3(O)C[C@H](OC(=O)[C@H](O)[C@@H](NC(=O)c4ccccc4)c4ccccc4)C(C)=C1C3(C)C)[C@]1(OC(C)=O)CO[C@@H]1C[C@@H]2O | M14 | MTS | 72 h | 0.2 nM |
| C[C@H]1[C@H](C)CC[C@]2(C)CC[C@]3(C)C(=CC(=O)[C@@H]4[C@@]5(C)CC[C@@H](O)[C@](C)(C(=O)NCc6cn(-c7ccccc7)nn6)[C@@H]5CC[C@]43C)[C@H]12 | HDF | MTT | 24 h | 181000 nM |
| COc1ccc(-c2ccc3c(N4CCOC[C@@H]4C)nc(N4CCOC[C@@H]4C)nc3n2)cc1COC(=O)CCOCCOCCOCCONC(=O)c1ccc(F)c(F)c1Nc1ccc(I)cc1F | D54 | WST-1 | 72 h | 327 nM |

| Structure (SMILES) | cell line | assay | conditions | IC50 |
| --- | --- | --- | --- | --- |
| COc1cc(C(=O)c2nc(-c3cccc4[nH]ccc34)c(C)[nH]2)cc(OC)c1OC | M14 | MTS | 72 h | 17.2 nM |
| C/C(=N/NC(=O)c1cn(-c2ccccc2)nc1-c1ccc(F)cc1)c1c(O)cc(C)oc1=O | Vero | MTT | 48 h | 191000 nM |
| COc1cc(C(=O)c2nc(-c3cccc4c3CC(=O)N4)c[nH]2)cc(OC)c1OC | M14 | MTS | 72 h | 9.5 nM |
| N#Cc1ccc(-c2cc(CNc3cccc4cccnc34)on2)cc1 | HL-60 | MTS | 72 h | 16500 nM |
| C[C@H]1[C@H](C)CC[C@]2(C)CC[C@]3(C)C(=CC(=O)[C@@H]4[C@@]5(C)CC[C@@H](O)[C@](C)(C(=O)NCc6cn(-c7cccc(C(F)(F)F)c7)nn6)[C@@H]5CC[C@]43C)[C@H]12 | HDF | MTT | 24 h | 116000 nM |
| COc1ccc(Nc2ncnc3c2ncn3Cc2ccc(C(=O)Nc3ccccc3N)cc2)cc1 | U-266 | MTT | 72 h | 4210 nM |
| Fc1ccc(NC(=S)N/N=C/c2cccc3cc4ccccc4nc23)cc1 | SK-BR-3 | MTT | 48 h | > 50000 nM |
| COc1cc([C@@H]2c3cc4c(cc3[C@H](O)[C@H]3COC(=O)[C@H]23)OCO4)cc(OC)c1OC | MP41 | ATP luminescence | 72 h | 6.49 nM |
| FC(F)(F)c1cc(OCc2cc(-c3ccc(Cl)cc3Cl)no2)c2ccccc2n1 | HL-60 | MTS | 72 h | > 100000 nM |
| CCS(=O)(=O)Nc1ccc(Oc2ccc(F)cc2F)c(-c2cn(C)c(=O)c3[nH]ccc23)c1 | MP41 | ATP luminescence | 72 h | 99.6 nM |
| C[C@H]1[C@H](C)CC[C@]2(C)CC[C@]3(C)C(=CC(=O)[C@@H]4[C@@]5(C)CC[C@@H](O)[C@](C)(C(=O)NCc6cn(-c7ccc(F)cc7)nn6)[C@@H]5CC[C@]43C)[C@H]12 | HDF | MTT | 24 h | 108000 nM |
| Nc1ccccc1NC(=O)c1ccc(Cn2cnc3c(Nc4ccc(Cl)cc4)ncnc32)cc1 | U-266 | MTT | 72 h | 330 nM |
| CC(=O)N1c2ccc(-c3ccc(C(=O)O)cc3)cc2[C@H](Nc2ccc(Cl)cc2)C[C@@H]1C | MP41 | ATP luminescence | 72 h | 154 nM |
| NC1=NN(c2ccc([N+](=O)[O-])cc2[N+](=O)[O-])C(=O)C1N=Nc1ccccc1C(=O)O (stereo not drawn) | Vero | MTT | 72 h | 54400 nM |
| CO[C@H]1[C@H](O[C@H]([C@H]2O[C@@H](n3ccc(=O)[nH]c3=O)[C@H](O)[C@@H]2O)[C@H](NCCCNC(=O)[C@@H](NC(=O)[C@@H](NC(=O)N[C@H](C(=O)O)C(C)C)[C@@H]2CCN=C(N)N2)[C@@H](O)C(C)C)C(=O)O)O[C@H](CN)[C@H]1O | SK-BR-3 | WST-1 |  | > 35000 nM |
| Cc1[nH]c2ccccc2c1CCNCc1ccc(/C=C/C(=O)NO)cc1 | MP41 | ATP luminescence | 72 h | 14.3 nM |
| O=C(NO)c1ccc(Cn2cnc3c(Nc4ccc(F)c(Cl)c4)ncnc32)cc1 | U-266 | MTT | 72 h | 1460 nM |
| COc1cc(C(=O)c2nc(-c3cccc4cc[nH]c34)c[nH]2)cc(OC)c1OC | M14 | MTS | 72 h | 27.3 nM |
| CNC(=S)N/N=C/c1cccc2cc3ccccc3nc12 | SK-BR-3 | MTT | 48 h | 41800 nM |
